Source: ChEMBL document CHEMBL1142244, “Cytotoxic constituents from the fruiting branches of Callicarpa americana collected in southern Florida” (J Nat Prod, 2007)
In brackets after ≈: the same amount, converted by molar mass.

Legend:
MCF7 [1] = experiment: (§1) Cytotoxicity against human MCF7 cells; assay type: cell-based; details: mcf7
Lu1 [2] = experiment: (§2) Cytotoxicity against human Lu1 cells; assay type: cell-based; details: lu1
Col2 = experiment: (§3) Cytotoxicity against human Col2 cells; assay type: cell-based; details: col2
LNCaP [3] = experiment: (§4) Cytotoxicity against human LNCaP cells; assay type: cell-based; details: lncap
TERT-RPE1 = experiment: (§5) Cytotoxicity against human TERT-RPE1 cells; assay type: cell-based; details: tert-rpe1
HUVEC = experiment: (§6) Cytotoxicity against human HUVEC cells; assay type: cell-based; details: huvec
[4] = as §2; assay type: cell-based; details: Lu1 cells, read-out: ED50 (the source's name)
[5] = as §3; assay type: cell-based; details: Col2 cells, read-out: ED50 (the source's name)
[6] = as §4; assay type: cell-based; details: LNCaP cells, read-out: ED50 (the source's name)
[7] = as §5; assay type: cell-based; details: TERT-RPE1 cells, read-out: ED50 (the source's name)
[8] = as §6; assay type: cell-based; details: HUVEC cells, read-out: ED50 (the source's name)
LNCaP [9] = experiment: Cytotoxicity against human LNCaP cells xenografted in NCr nu/nu athymic mouse at 6.25 mg/kg, ip by hollow fiber assay; assay type: organism-based; set-up: dose 6.25 mg/kg, route intraperitoneal; details: in vivo
How it was run: (§7)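 Female-unspecified NCr nu/nu athymic mice, five to six weeks old. LNCaP, Lu1 and MCF-7 cells were sealed in semi-porous hollow fibres and implanted at intraperitoneal and subcutaneous sites, each mouse carrying all three lines at both sites. Compound was given i.p. at 6.25, 12.5, 25 or 50 mg/kg, with three mice per dose group.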

LNCaP [10] = experiment: Cytotoxicity against human LNCaP cells xenografted in NCr nu/nu athymic mouse at 12.5 mg/kg, ip by hollow fiber assay; assay type: organism-based; set-up: dose 12.5 mg/kg, route intraperitoneal; details: in vivo; how it was run: as §7
LNCaP [11] = experiment: Cytotoxicity against human LNCaP cells xenografted in NCr nu/nu athymic mouse at 25 mg/kg, ip by hollow fiber assay; assay type: organism-based; set-up: dose 25 mg/kg, route intraperitoneal; details: in vivo; how it was run: as §7
LNCaP [12] = experiment: Cytotoxicity against human LNCaP cells xenografted in NCr nu/nu athymic mouse at 50 mg/kg, ip by hollow fiber assay; assay type: organism-based; set-up: dose 50 mg/kg, route intraperitoneal; details: in vivo; how it was run: as §7
Lu1 [13] = experiment: Cytotoxicity against human Lu1 cells xenografted in NCr nu/nu athymic mouse at 6.25 mg/kg, ip by hollow fiber assay; assay type: organism-based; set-up: dose 6.25 mg/kg, route intraperitoneal; details: in vivo; how it was run: as §7
Lu1 [14] = experiment: Cytotoxicity against human Lu1 cells xenografted in NCr nu/nu athymic mouse at 12.5 mg/kg, ip by hollow fiber assay; assay type: organism-based; set-up: dose 12.5 mg/kg, route intraperitoneal; details: in vivo; how it was run: as §7
Lu1 [15] = experiment: Cytotoxicity against human Lu1 cells xenografted in NCr nu/nu athymic mouse at 25 mg/kg, ip by hollow fiber assay; assay type: organism-based; set-up: dose 25 mg/kg, route intraperitoneal; details: in vivo; how it was run: as §7
Lu1 [16] = experiment: Cytotoxicity against human Lu1 cells xenografted in NCr nu/nu athymic mouse at 50 mg/kg, ip by hollow fiber assay; assay type: organism-based; set-up: dose 50 mg/kg, route intraperitoneal; details: in vivo; how it was run: as §7
MCF7 [17] = experiment: Cytotoxicity against human MCF7 cells xenografted in NCr nu/nu athymic mouse at 6.25 mg/kg, ip by hollow fiber assay; assay type: organism-based; set-up: dose 6.25 mg/kg, route intraperitoneal; details: in vivo; how it was run: as §7
MCF7 [18] = experiment: Cytotoxicity against human MCF7 cells xenografted in NCr nu/nu athymic mouse at 12.5 mg/kg, ip by hollow fiber assay; assay type: organism-based; set-up: dose 12.5 mg/kg, route intraperitoneal; details: in vivo; how it was run: as §7
MCF7 [19] = experiment: Cytotoxicity against human MCF7 cells xenografted in NCr nu/nu athymic mouse at 25 mg/kg, ip by hollow fiber assay; assay type: organism-based; set-up: dose 25 mg/kg, route intraperitoneal; details: in vivo; how it was run: as §7
MCF7 [20] = experiment: Cytotoxicity against human MCF7 cells xenografted in NCr nu/nu athymic mouse at 50 mg/kg, ip by hollow fiber assay; assay type: organism-based; set-up: dose 50 mg/kg, route intraperitoneal; details: in vivo; how it was run: as §7
[21] = as §1; assay type: cell-based; details: MCF7 cells, read-out: ED50 (the source's name)

CC1=CCC[C@@H]2[C@@](C)(C[C@H](O)C3=CC(=O)OC3)[C@H](C)CC[C@@]12C
Activity (MCF7 [1]): Not Active
Activity (Lu1 [2]): Not Active
Activity (Col2): Not Active
Activity (LNCaP [3]): Not Active
Activity (TERT-RPE1): Not Active
Activity (HUVEC): Not Active

C=C1[C@@H](O)CC[C@@H]2[C@@](C)(C[C@H](O)C3=CC(=O)OC3)[C@H](C)CC[C@@]12C
Activity (MCF7 [1]): Not Active
Activity (Lu1 [2]): Not Active
Activity (Col2): Not Active
Activity (LNCaP [3]): Not Active
Activity (TERT-RPE1): Not Active
Activity (HUVEC): Not Active

CC1=CCC[C@@H]2[C@@](C)(C[C@H](O)C3=CC(=O)O[C@H]3O)[C@H](C)CC[C@@]12C
CC50 [4]: 2.4 µg/mL (≈ 7.18 µM)
CC50 [5]: 2.3 µg/mL (≈ 6.88 µM)
CC50 [6]: 4.1 µg/mL (≈ 12.3 µM)
CC50 [7]: 1.9 µg/mL (≈ 5.68 µM)
CC50 [8]: 1.8 µg/mL (≈ 5.38 µM)
Activity (LNCaP [9]): Not Active
Activity (LNCaP [10]): Not Active
Activity (LNCaP [11]): Not Active
Activity (LNCaP [12]): Not Active
Activity (Lu1 [13]): Not Active
Activity (Lu1 [14]): Not Active
Activity (Lu1 [15]): Not Active
Activity (Lu1 [16]): Not Active
Activity (MCF7 [17]): Not Active
Activity (MCF7 [18]): Not Active
Activity (MCF7 [19]): Not Active
Activity (MCF7 [20]): Not Active

CC1=CCC[C@@H]2[C@@](C)(/C=C/C3=CC(=O)O[C@H]3O)[C@H](C)CC[C@@]12C
CC50 [21]: 2.7 µg/mL (≈ 8.53 µM)
CC50 [4]: 2.6 µg/mL (≈ 8.22 µM)
CC50 [6]: 2.5 µg/mL (≈ 7.9 µM)
CC50 [8]: 1.2 µg/mL (≈ 3.79 µM)

CC1=C(C=O)C[C@@H]2[C@@](C)(CCC3=CC(=O)OC3O)[C@H](C)CC[C@@]12C (some centres not stated)
CC50 [21]: 3.9 µg/mL (≈ 11.7 µM)
CC50 [4]: 8.7 µg/mL (≈ 26.2 µM)
CC50 [5]: 9 µg/mL (≈ 27.1 µM)
CC50 [6]: 4.5 µg/mL (≈ 13.5 µM)
CC50 [7]: 1.9 µg/mL (≈ 5.72 µM)
CC50 [8]: 9.8 µg/mL (≈ 29.5 µM)

COc1ccc(-c2cc(=O)c3c(O)cc(OC)cc3o2)cc1
Activity (MCF7 [1]): Not Active
Activity (Lu1 [2]): Not Active
Activity (Col2): Not Active
Activity (LNCaP [3]): Not Active
Activity (TERT-RPE1): Not Active
Activity (HUVEC): Not Active

C=C1[C@@H](O)CC[C@@H]2[C@@](C)(CCC3=CC(=O)O[C@H]3O)[C@H](C)CC[C@@]12C
Activity (MCF7 [1]): Not Active
Activity (Lu1 [2]): Not Active
Activity (Col2): Not Active
Activity (LNCaP [3]): Not Active
Activity (TERT-RPE1): Not Active
Activity (HUVEC): Not Active

CO[C@@H]1OC(=O)C=C1[C@@H](O)C[C@@]1(C)[C@H](C)CC[C@@]2(C)C(C)=CCC[C@H]12
Activity (MCF7 [1]): Not Active
Activity (Lu1 [2]): Not Active
Activity (Col2): Not Active
Activity (LNCaP [3]): Not Active
Activity (TERT-RPE1): Not Active
Activity (HUVEC): Not Active

CC1=CCC[C@@H]2[C@@](C)(CCC3=CC(=O)O[C@H]3O)[C@H](C)CC[C@@]12C
CC50 [21]: 3.5 µg/mL (≈ 11 µM)
CC50 [4]: 3.7 µg/mL (≈ 11.6 µM)
CC50 [6]: 3.3 µg/mL (≈ 10.4 µM)
CC50 [8]: 4.1 µg/mL (≈ 12.9 µM)

CC1=CCC[C@@H]2[C@@](C)(C[C@H](O)C3=CCOC3=O)[C@H](C)CC[C@@]12C
CC50 [21]: 2.8 µg/mL (≈ 8.79 µM)
CC50 [4]: 2.9 µg/mL (≈ 9.11 µM)
CC50 [6]: 3.3 µg/mL (≈ 10.4 µM)

CC1(C)C(=O)CC[C@@]2(C)[C@H]1CC[C@@]13C[C@H](CC[C@@H]12)[C@@](O)(CO)C3 [CALLITERPENONE]
Activity (MCF7 [1]): Not Active
Activity (Lu1 [2]): Not Active
Activity (Col2): Not Active
Activity (LNCaP [3]): Not Active
Activity (TERT-RPE1): Not Active
Activity (HUVEC): Not Active

C[C@@H]1CC[C@]2(C(=O)O)CC[C@]3(C)C(=CC[C@@H]4[C@@]5(C)C[C@@H](O)[C@@H](O)C(C)(C)[C@@H]5CC[C@]43C)[C@@H]2[C@]1(C)O [EUSCAPHIC ACID]
Activity (MCF7 [1]): Not Active
Activity (Lu1 [2]): Not Active
Activity (Col2): Not Active
Activity (LNCaP [3]): Not Active
Activity (TERT-RPE1): Not Active
Activity (HUVEC): Not Active

COc1cc(O)c2c(=O)cc(-c3ccc(O)cc3)oc2c1 [GENKWANIN]
CC50 [4]: > 20 µg/mL
CC50 [5]: > 20 µg/mL
CC50 [6]: > 20 µg/mL
CC50 [7]: 3.9 µg/mL (≈ 13.7 µM)
CC50 [8]: > 20 µg/mL

COc1ccc(-c2cc(=O)c3c(O)c(OC)c(OC)cc3o2)cc1 [SALVIGENIN]
Activity (MCF7 [1]): Not Active
Activity (Lu1 [2]): Not Active
Activity (Col2): Not Active
Activity (LNCaP [3]): Not Active
Activity (TERT-RPE1): Not Active
Activity (HUVEC): Not Active
